Source: article PMC12399198 (Acta Pharmaceutica Sinica. B, 2025)
Peptide text beside a SMILES is read from it. * marks the point of attachment. Cbz = O=C(OCc1ccccc1)*

Tests used:
[1] = tested on: OVA-induced AR mouse model; assay: OVA-induced AR mouse model; format: in vivo; conditions: OVA-induced AR mice
Outline: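 Male C57BL/6 mice, 6 weeks old, sensitised i.p. with OVA/alum (1:1) weekly for 3 weeks. Then challenged i.n. with OVA 2 mg/20 µL daily for 7 days. Test compound given i.n. at 0, 5, 10 or 20 mg/kg in 5% DMSO/45% PEG400/50% PBS, once daily, 6 h before each challenge; dexamethasone 1 mg/kg as reference. Sneezes and nasal rubs counted blinded for 10 min, starting 10 min after challenge; n = 8.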

Keap1 = Keap1 (Homo sapiens, UniProt Q14145); assay: Keap1 degradation in MDA-MB-231 cells; format: cell-based; conditions: 24 h, dose-dependent
Chain of Keap1 (Q14145 whole entry): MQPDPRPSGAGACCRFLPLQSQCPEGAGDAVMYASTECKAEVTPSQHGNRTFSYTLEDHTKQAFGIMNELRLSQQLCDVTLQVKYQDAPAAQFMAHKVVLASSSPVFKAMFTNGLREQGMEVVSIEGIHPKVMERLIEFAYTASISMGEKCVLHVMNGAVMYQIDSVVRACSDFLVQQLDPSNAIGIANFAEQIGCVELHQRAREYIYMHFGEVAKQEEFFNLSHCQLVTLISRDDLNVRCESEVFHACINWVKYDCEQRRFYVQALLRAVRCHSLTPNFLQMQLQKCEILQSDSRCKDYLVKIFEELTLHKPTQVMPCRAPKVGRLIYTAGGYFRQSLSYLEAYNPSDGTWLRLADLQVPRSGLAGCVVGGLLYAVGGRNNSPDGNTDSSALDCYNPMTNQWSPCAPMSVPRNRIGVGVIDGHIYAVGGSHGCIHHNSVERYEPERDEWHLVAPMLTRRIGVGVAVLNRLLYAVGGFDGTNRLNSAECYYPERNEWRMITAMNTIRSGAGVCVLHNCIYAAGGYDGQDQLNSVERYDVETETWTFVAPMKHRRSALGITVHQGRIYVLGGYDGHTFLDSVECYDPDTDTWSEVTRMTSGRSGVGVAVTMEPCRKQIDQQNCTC

effect on Keap1 levels (Keap1)	Structure (SMILES)	allergic nasal symptoms (number of nasal rubbing and sneezing every 10 min) ([1]; i.n. daily for 7 days, 8 at 5, 10, 20 mg/kg, DEX 1 mg/kg)	CD45+ cells in nasal mucosa (IHC staining) ([1]; DEX or high dose of 8)	eosinophil infiltration within the nasal mucosa (Giemsa staining) ([1]; DEX or high dose of 8)
–	C[C@@H]1C[C@H]2[C@@H]3CCC4=CC(=O)C=C[C@]4(C)[C@@]3(F)[C@@H](O)C[C@]2(C)[C@@]1(O)C(=O)CO [DEX, Dexamethasone]	decreased	reduced	significantly reduced
decreasing Keap1 levels	CC(C)C[C@@H](C=O)NC(=O)[C@H](CC(C)C)NC(=O)[C@H](CC(C)C)NC(=O)OCc1ccccc1 [MG132] (Cbz-Leu-Leu-Leu-aldehyde)	–	–	–
